Reference: ChEMBL document CHEMBL4406794, “N-(7-Cyano-6-(4-fluoro-3-(2-(3-(trifluoromethyl)phenyl)acetamido)phenoxy)benzo[d]thiazol-2-yl)cyclopropanecarboxamide (TAK-632) Analogues as Novel Necroptosis Inhibitors by Targeting Receptor-Interacting Protein Kinase 3 (RIPK3): Synthesis, Structure-Activity Relationships, and in Vivo Efficacy” (J Med Chem, 2019)
The source made the active and inactive calls. The rule behind the calls is not given here.

Key:
[1] = AUC (0 to infinity) in Sprague-Dawley rat at 1 mg/kg, iv by LC-tandem mass spectrometry analysis; format: ADME, organism-based; parameters: dose 1 mg/kg, time infinity, route intravenous; conditions: in vivo
Outline: (§1)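 Male Sprague-Dawley rats dosed once i.v. at 1 mg/kg or intragastrically at 5 mg/kg. Compound dissolved in 5% DMSO, 10% Tween 80, 75% physiological saline at 0.2 and 1 mg/mL. Blood taken at several time points, plasma spun at 4 °C, stored at -80 °C, assayed by LC/MS/MS. Parameters from individual animals by noncompartmental analysis.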

[2] = molecular target: Mixed lineage kinase domain-like protein (Homo sapiens) (UniProt Q8NB16); experiment: Inhibition of MLKL phosphorylation in TNFalpha/smac mimetic/Z-VAD-fmk stimulated human HT-29 cells at 1 uM treated prior to TNFalpha/smac mimetic/Z-VAD-fmk stimulation and measured after 2 to 4 hrs by SDS-PAGE based immunoblot assay; format: cell-based
[3] = molecular target: Fibroblast growth factor receptor 3 (Homo sapiens) (UniProt P22607); experiment: Inhibition of wild-type human partial length FGFR3 (R442 to S771 residues) expressed in bacterial expression assessed as enzyme remaining activity at 1000 nM by Kinomescan method relative to control
[4] = AUC (0 to infinity) in Sprague-Dawley rat at 5 mg/kg, po by LC-tandem mass spectrometry analysis; format: ADME, organism-based; parameters: dose 5 mg/kg, time infinity, route oral; conditions: in vivo; outline: as §1
[5] = molecular target: MAP kinase-activated protein kinase 2 (Homo sapiens) (UniProt P49137); experiment: Inhibition of wild-type human partial length MAPKAPK2 (V48 to D345 residues) expressed in bacterial expression system assessed as enzyme remaining activity at 1000 nM by Kinomescan method relative to control
[6] = system: Serine/threonine-protein kinase B-raf (Homo sapiens), P15056 [V600E]; experiment: Inhibition of human partial length BRAF V600E mutant (S429 to E741 residues) expressed in mammalian expression system assessed as enzyme remaining activity at 1000 nM by Kinomescan method relative to control
[7] = molecular target: Receptor-interacting serine/threonine-protein kinase 3 (Homo sapiens, UniProt Q9Y572); experiment: Inhibition of RIPK3 phosphorylation in TNFalpha/smac mimetic/Z-VAD-fmk stimulated human HT-29 cells at 1 uM treated prior to TNFalpha/smac mimetic/Z-VAD-fmk stimulation and measured after 2 to 4 hrs by SDS-PAGE based immunoblot assay; format: cell-based
[8] = molecular target: Mitogen-activated protein kinase 3 (Homo sapiens) (UniProt P27361); experiment: Inhibition of wild-type human full length ERK1 (M1 to P379 residues) expressed in bacterial expression system assessed as enzyme remaining activity at 1000 nM by Kinomescan method relative to control
[9] = Oral bioavailability in Sprague-Dawley rat at 5 mg/kg by LC-tandem mass spectrometry analysis; format: ADME, organism-based; conditions: in vivo; outline: as §1
Homo sapiens = organism: Homo sapiens; experiment: Selectivity ratio of Kd for human partial length RIPK1 (M1 to K305 residues) expressed in bacterial expression system to Kd for wild-type human partial length RIPK3 (M1 to Q307 residues) expressed in bacterial expression system
[10] = system: Epidermal growth factor receptor (Homo sapiens), P00533 [L858R]; experiment: Inhibition of wild-type human partial length EGFR L858R mutant (R669 to V1011 residues) expressed in bacterial expression system assessed as enzyme remaining activity at 1000 nM by Kinomescan method relative to control
Outline: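 KINOMEscan binding competition. […] Incubation was 1 h at room temperature with shaking, then bead wash and elution with 0.5 μM nonbiotinylated ligand for 30 min. Eluted kinase was quantified by qPCR. Compound was diluted from 40× DMSO stocks to 1000 nM final.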

[11] = Cmax in Sprague-Dawley rat at 1 mg/kg, iv by LC-tandem mass spectrometry analysis; format: ADME, organism-based; parameters: dose 1 mg/kg, route intravenous; conditions: in vivo; outline: as §1
L929 = experiment: Cytoprotection against TNFalpha/Z-VAD-fmk-induced necroptosis in mouse L929 cells at 0.01 to 1 uM treated prior to TNFalpha/Z-VAD-fmk stimulation and measured after 4 hrs by cell-Titer Glo luminescent cell viability assay; format: functional, cell-based
Outline: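 Mouse L929 cells (DMEM, 10% FBS) pretreated with compound at the indicated concentrations, then given mouse TNF-α 20 ng/mL and z-VAD-fmk 20 μM for 4 h. Viability read by CellTiter-Glo luminescence.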

Mus musculus [12] = experiment: (§2) Protection against TNFalpha/Z-VAD-fmk-induced C57BL/6J mouse model of systemic inflammatory response syndrome at 5 mg/kg, po administered via gavage 2 hrs prior to Z-VAD-fmk addition for 15 mins followed by TNFalpha stimulation for 1 hr and subsequent Z-VAD-fmk addition meaured up to 50 hrs post TNFalpha stimulation relative to control; format: functional
Outline: (§3)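 Overnight-fasted C57BL/6 female mice, n=10 per group. Test compound was given by oral gavage 2 h before mTNF-α. z-VAD-fmk (180 µg) was injected ip, then 15 min later mTNF-α in endotoxin-free PBS was injected iv (400 µg/kg). A second z-VAD-fmk dose (70 µg) was given ip 1 h after TNF. Body temperature and survival were followed against vehicle. One-way ANOVA was used.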

Mus musculus [13] = experiment: as §2, with “at 25” for “at 5”; format: functional; outline: as §3
HT-29 = experiment: Effect on TNFalpha/cycloheximide-induced apoptosis in human HT-29 cells at 3 uM treated prior to TNFalpha/cycloheximide stimulation and measured after 20 hrs by cell-Titer Glo luminescent cell viability assay; format: cell-based; conditions: ht-29, 20 h
Outline: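 HT-29 cells pretreated with compound at 3 μM or DMSO, then given TNF-α 20 ng/mL with either cycloheximide 5 μg/mL (TC) or Smac mimetic 10 nM (TS) for 20 h. Viability read by CellTiter-Glo luminescence.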

[14] = Apparent volume of distribution at steady state in Sprague-Dawley rat at 1 mg/kg, iv by LC-tandem mass spectrometry analysis; format: ADME, organism-based; conditions: in vivo, read-out: Vdss(app); outline: as §1
[15] = molecular target: Cyclin-dependent kinase 2 (Homo sapiens) (UniProt P24941); experiment: Inhibition of wild-type human full length CDK2 (M1 to L298 residues) expressed in bacterial expression system assessed as enzyme remaining activity at 1000 nM by Kinomescan method relative to control
[16] = molecular target: Inhibitor of nuclear factor kappa-B kinase subunit alpha (Homo sapiens) (UniProt O15111); experiment: Inhibition of wild-type human full length IKK-alpha (M1 to E745 residues) expressed in mammalian expression system assessed as enzyme remaining activity at 1000 nM by Kinomescan method relative to control
Chain of Inhibitor of nuclear factor kappa-B kinase subunit alpha (Homo sapiens) (O15111 whole entry, the tested form may be a part): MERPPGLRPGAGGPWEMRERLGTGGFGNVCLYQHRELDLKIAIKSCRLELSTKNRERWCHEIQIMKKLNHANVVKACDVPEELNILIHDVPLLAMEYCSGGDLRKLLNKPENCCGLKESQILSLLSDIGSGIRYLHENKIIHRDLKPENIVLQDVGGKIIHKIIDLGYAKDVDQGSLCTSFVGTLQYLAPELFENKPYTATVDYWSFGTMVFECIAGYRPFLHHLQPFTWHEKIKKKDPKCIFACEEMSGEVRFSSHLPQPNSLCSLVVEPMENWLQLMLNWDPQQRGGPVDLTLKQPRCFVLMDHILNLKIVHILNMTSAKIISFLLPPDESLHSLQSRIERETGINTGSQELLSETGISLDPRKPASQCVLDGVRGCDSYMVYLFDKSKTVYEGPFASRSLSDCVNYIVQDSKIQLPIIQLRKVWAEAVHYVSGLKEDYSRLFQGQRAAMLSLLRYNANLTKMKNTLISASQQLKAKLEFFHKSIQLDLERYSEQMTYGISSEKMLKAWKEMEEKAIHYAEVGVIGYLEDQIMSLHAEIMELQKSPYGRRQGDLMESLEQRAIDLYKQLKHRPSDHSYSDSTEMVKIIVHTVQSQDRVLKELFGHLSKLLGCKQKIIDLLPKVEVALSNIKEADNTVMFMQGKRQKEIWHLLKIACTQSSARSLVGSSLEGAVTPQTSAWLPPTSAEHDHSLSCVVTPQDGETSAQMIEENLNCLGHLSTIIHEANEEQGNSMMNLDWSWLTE

Chain of Receptor-interacting serine/threonine-protein kinase 3 (Q9Y572 whole entry, looked up, the tested form may be a part): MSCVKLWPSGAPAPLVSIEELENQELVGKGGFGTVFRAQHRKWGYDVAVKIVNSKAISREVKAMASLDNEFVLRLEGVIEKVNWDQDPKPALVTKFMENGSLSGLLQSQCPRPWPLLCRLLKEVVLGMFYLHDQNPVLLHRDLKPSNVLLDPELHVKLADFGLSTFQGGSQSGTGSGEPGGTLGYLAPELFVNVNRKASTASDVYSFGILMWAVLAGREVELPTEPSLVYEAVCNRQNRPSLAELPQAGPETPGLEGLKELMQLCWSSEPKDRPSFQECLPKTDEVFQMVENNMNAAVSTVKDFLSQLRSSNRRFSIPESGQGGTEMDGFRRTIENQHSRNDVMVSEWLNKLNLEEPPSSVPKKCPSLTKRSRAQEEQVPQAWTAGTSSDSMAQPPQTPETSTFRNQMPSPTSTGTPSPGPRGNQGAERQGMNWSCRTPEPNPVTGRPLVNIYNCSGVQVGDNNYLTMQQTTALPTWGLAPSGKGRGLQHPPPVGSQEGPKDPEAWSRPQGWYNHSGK
Chain of Serine/threonine-protein kinase B-raf (Homo sapiens), P15056 [V600E] (P15056 whole entry V600E, the tested form may be a part): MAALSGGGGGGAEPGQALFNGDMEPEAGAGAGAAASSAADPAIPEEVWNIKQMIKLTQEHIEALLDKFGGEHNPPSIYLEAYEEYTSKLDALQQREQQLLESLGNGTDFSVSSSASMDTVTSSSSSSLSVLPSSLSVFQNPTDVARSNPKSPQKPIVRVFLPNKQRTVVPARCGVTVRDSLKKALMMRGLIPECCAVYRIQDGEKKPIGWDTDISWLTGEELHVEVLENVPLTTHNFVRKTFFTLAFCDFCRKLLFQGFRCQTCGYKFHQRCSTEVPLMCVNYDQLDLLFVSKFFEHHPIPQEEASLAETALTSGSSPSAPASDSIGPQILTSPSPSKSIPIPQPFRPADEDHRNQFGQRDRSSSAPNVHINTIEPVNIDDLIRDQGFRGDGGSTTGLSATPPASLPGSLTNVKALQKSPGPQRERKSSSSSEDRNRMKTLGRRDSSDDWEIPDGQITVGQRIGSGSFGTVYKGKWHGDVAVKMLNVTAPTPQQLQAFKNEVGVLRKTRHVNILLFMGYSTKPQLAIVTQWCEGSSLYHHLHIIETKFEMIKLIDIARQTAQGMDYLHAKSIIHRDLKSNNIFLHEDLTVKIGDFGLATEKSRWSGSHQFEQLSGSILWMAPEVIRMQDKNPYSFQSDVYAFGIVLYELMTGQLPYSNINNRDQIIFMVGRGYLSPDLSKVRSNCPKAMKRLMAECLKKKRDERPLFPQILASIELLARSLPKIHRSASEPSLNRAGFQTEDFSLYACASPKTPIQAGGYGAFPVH
Chain of MAP kinase-activated protein kinase 2 (Homo sapiens) (P49137 whole entry, looked up, the tested form may be a part): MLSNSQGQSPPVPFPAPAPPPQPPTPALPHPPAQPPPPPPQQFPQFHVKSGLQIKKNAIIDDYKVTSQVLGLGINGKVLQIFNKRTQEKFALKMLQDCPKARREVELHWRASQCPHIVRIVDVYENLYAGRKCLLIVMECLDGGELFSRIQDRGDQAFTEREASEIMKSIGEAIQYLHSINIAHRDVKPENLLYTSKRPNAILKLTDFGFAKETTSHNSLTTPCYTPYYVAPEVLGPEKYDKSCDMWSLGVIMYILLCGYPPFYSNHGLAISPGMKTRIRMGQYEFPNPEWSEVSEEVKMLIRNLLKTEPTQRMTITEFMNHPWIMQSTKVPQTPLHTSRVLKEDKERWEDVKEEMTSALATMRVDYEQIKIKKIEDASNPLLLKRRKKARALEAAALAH
Chain of Fibroblast growth factor receptor 3 (Homo sapiens) (P22607 23-806 limits assumed): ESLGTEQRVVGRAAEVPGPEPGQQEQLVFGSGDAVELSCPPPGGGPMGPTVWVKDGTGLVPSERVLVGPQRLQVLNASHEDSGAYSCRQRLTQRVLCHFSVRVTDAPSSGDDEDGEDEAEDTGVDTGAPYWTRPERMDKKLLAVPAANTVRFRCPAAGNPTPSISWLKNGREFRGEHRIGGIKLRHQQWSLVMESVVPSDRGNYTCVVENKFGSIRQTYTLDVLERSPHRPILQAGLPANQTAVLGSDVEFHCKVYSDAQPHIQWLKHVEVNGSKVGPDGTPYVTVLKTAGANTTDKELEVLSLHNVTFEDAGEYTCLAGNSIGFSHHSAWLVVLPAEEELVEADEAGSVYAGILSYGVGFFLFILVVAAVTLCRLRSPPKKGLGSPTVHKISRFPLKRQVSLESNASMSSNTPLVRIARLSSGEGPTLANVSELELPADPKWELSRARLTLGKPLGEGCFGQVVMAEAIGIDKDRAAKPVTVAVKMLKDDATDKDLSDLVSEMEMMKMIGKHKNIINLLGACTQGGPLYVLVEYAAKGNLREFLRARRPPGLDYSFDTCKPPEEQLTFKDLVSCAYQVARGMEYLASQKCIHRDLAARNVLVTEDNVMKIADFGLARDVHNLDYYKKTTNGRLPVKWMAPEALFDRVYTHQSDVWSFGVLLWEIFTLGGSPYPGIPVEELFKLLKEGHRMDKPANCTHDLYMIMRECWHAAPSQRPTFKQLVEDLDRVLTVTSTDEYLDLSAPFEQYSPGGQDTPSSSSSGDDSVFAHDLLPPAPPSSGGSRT
Chain of Mitogen-activated protein kinase 3 (Homo sapiens) (P27361 whole entry, the tested form may be a part): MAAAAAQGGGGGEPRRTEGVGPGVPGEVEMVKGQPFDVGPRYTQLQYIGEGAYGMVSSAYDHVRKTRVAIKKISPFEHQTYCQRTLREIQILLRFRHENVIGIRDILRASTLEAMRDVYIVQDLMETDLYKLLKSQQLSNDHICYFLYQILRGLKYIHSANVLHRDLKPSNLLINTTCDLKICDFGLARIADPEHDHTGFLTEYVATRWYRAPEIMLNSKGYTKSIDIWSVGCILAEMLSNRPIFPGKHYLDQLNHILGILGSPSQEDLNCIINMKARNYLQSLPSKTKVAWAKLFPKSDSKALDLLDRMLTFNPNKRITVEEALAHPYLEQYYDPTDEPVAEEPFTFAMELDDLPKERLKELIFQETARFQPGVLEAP
Chain of Mixed lineage kinase domain-like protein (Homo sapiens) (Q8NB16 whole entry, the tested form may be a part): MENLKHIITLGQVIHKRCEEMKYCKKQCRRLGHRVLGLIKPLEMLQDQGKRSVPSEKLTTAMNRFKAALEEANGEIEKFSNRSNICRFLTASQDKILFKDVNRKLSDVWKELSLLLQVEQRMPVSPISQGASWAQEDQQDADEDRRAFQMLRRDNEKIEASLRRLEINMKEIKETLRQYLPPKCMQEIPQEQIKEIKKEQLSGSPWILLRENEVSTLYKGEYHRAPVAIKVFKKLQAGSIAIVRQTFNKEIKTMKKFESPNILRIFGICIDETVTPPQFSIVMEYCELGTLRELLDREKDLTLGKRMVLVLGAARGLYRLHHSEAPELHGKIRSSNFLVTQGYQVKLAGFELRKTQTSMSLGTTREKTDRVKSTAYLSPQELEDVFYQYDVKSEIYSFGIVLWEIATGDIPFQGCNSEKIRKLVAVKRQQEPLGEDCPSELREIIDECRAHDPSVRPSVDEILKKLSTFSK

Q: What does the source list for `O=C(Nc1cccc(Br)c1)Nc1cc(Oc2ccc3nc(NC(=O)C4CC4)sc3c2)ccc1F`?
A: AUC(0-inf) [1]: 6500 ng·h/mL; inhibition [2]: Active; Activity [3]: 62%; AUC(0-inf) [4]: 9320 ng·h/mL; Activity [5]: 100%; Activity [6]: 1.8%; inhibition [7]: Active; Activity [8]: 100%; bioavailability [9]: 25.2%; Ratio (Homo sapiens): > 61.7; Activity [10]: 61%; Cmax [11]: 4600 ng/mL; Activity (L929): Active; Activity (Mus musculus [12]): 90%; Activity (Mus musculus [13]): 100%; Activity (HT-29): Non-Toxic; Vd [14]: 3.49 L/kg; Activity [15]: 93%; Activity [16]: 100%
